# Bioassay records as filed in PubChem BioAssay.
# Rows were chosen to be rich in hits. Some 3% of all compounds tested hit in one or more screens of this group.
# Rad51 HR inh = blocks human Rad51 in homologous recombination | inhibition, % at 10 µM | Q06609 | AID 1385 | actives 0.085% (n = 200,000) | hRad51 DNA strand exchange, fluorescence dequenching;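 active means inhibition above 40% at the single screening dose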;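 further: 0% = DMSO control wells and 100% = blanks with heterologous ssDNA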
#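 Assay system: Human Rad51 nucleoprotein filaments preassembled on unlabelled ssDNA | Reagent: Donor/quencher-labelled 47-bp dsDNA substrate | Doses: One concentration, 10 µM final | Times: 37 °C 15-min filament assembly, 30-min compound preincubation, 15-min exchange | Technique: Fluorescein emission 520 nm, excitation 485 nm | Benchmarks: Plate control and blank wells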
# Cl transport mod = KCC2 (human) Cl- transport modulation | KCC2 cells, thallium flux FluoZin-2 fluorescence | actives 2.2% (n = 190,000) | AID 1456 | B-score of Tl+ flux slope (higher = more flux/activation; lower = inhibition) at 10 µM;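 active means thallium flux slope and its plate-corrected score both differing from the plate sample mean at a set confidence after two filtering rounds, in either direction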;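 further: slope of fluorescence scaled to starting intensity during 10 to 20 s after thallium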
# ROMK mod = human ROMK K+ channel modulation, primary screen | B-score at 10 µM | actives 2% (n = 130,000) | Tet-inducible ROMK, thallium flux fluorescence; actives lie on both sides;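 active means signal ratio slope over the read window, or its plate-corrected B-score, at least 3 SD from the plate mean, either direction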;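 further: B-score of the F/F0 ratio slope over 7 to 12 s after thallium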
# PKD1 inh = PKD1 (human) kinase inhibition | Q15139 | PKD1 kinase fluorescence polarization assay | inhibition, % (no concentration beside the values) | actives 0.056% (n = 200,000); in the data active means inhibition above about 50%
# Target sequence (Q15139 whole entry, looked up): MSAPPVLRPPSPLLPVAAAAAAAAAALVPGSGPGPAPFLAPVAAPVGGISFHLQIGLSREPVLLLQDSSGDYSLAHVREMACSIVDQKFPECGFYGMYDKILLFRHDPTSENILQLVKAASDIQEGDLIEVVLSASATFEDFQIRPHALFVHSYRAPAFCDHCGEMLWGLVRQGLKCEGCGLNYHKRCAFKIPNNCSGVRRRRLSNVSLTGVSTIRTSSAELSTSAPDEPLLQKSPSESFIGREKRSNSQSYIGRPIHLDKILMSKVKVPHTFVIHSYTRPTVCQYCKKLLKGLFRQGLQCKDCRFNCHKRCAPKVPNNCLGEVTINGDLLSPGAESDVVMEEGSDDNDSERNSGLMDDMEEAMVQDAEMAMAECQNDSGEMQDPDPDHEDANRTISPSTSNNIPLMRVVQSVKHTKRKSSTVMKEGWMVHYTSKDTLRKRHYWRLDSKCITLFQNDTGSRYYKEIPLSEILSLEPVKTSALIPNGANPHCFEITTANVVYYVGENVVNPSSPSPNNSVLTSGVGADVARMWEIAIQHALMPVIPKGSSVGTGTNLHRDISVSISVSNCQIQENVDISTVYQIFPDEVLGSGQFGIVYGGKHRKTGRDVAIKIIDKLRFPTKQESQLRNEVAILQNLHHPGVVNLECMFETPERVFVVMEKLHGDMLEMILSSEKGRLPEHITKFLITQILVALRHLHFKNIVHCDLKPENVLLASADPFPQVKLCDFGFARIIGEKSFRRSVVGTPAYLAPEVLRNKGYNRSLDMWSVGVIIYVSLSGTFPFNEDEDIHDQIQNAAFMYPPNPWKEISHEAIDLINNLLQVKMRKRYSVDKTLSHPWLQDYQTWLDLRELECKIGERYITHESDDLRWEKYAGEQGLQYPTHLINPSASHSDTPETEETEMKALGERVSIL
# KCC2 sec1 = confirmation of human KCC2 transport modulators; normalised thallium flux (F/F0 slope) at 10 µM; actives 15% (n = 3,700); HEK293-KCC2, thallium flux, FluoZin2 fluorescence; stronger effect = higher value; shares compounds with Cl transport mod; AID 1713;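 active means thallium flux slope above the same plate's solvent-only control mean plus 3 SD; inconclusive means the two replicate wells disagree; inactive means no significant difference from solvent-only control wells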
# KCC2 bumet counter = thallium flux despite bumetanide block in KCC2 cells, secondary assay 3. shares compounds with Cl transport mod. HEK293-KCC2 + bumetanide/ouabain, thallium flux FluoZin2; stronger effect = higher value. normalized thallium flux at 10 µM. actives 49% (n = 3,700). AID 1714;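 active means thallium entry rate above the same plate's blocked-transporter control wells by more than 3 SD; inconclusive means the two repeat wells disagree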;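 further: raw slope of fluorescence over initial fluorescence between 10 and 20 s after thallium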
# KCC2 sec2 = KCC2 (human) modulation, second secondary assay; shares compounds with Cl transport mod; HEK293-KCC2, thallium flux FluoZin2 fluorescence; actives lie on both sides; F/F0 rise rate, 10–20 s post-thallium; normalized thallium flux at 10 µM; actives 23% (n = 3,700);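 active means thallium flux slope more than 3 SD above or below the plate's solvent-only control mean, mostly below; inconclusive means the two repeat wells disagreed; inactive means no significant shift from solvent-only controls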;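 further: raw slope with 0.1% DMSO as baseline and bumetanide as block control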
# HEK counter1 = acts in parental HEK cells, KCC2 counter-screen. HEK293 parental cells, thallium flux FluoZin2, ouabain; baseline-ratio fluorescence slope, 10–20 s after thallium. actives 46% (n = 3,700). shares compounds with Cl transport mod. thallium flux rate (normalised fluorescence) at 10 µM;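 active means thallium flux rate significantly above the same plate's solvent-only control wells, beyond their mean plus 3 SD; inconclusive means the two replicate wells gave conflicting results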
# KCC2 retest ouab = KCC2 (human) modulation, ouabain retest | HEK293-KCC2, thallium flux FluoZin2 fluorescence; bidirectional: low = inhibitor, high = activator | shares compounds with Cl transport mod | actives 48% (n = 3,700) | raw Tl+ flux slope (below DMSO = inhibition, above = activation) at 10 µM | AID 1717;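 active means thallium flux slope beyond 3 SD from same-plate DMSO control mean in most replicates, usually higher, sometimes lower; inconclusive means repeat tests gave conflicting results; inactive means no significant difference from controls in most replicates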;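 further: slope of initial-normalized fluorescence between seconds 10 and 20 after thallium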
# HEK counter2 = parental HEK flux effect, counter-screen 2 | shares compounds with Cl transport mod | HEK293 parental, thallium flux FluoZin-2 fluorescence slope | thallium flux slope at 10 µM | actives 33% (n = 3,700) | AID 1718;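 active means thallium flux slope above the same plate's solvent-control mean plus 3 SD in both duplicate wells; inconclusive means duplicate wells that disagreed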;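 further: run without ouabain in cells lacking the KCC2 cotransporter; slope of fluorescence scaled to its starting value between 10 and 20 s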
# * = called active by the depositor; u = inconclusive; x = no result given.
SMILES,Rad51 HR inh,Cl transport mod,ROMK mod,PKD1 inh,KCC2 sec1,KCC2 bumet counter,KCC2 sec2,HEK counter1,KCC2 retest ouab,HEK counter2
COc1ccc(-n2c(C)cc(C(=O)CSc3nnc(-c4ccoc4C)n3C)c2C)cc1,-7,x,-1.1,-1,0.0072,0.0064,0.033,u,0.02,0.01
Cc1cc(Br)ccc1OCC(=O)NNC(=O)c1cnccn1,x,8.8*,0.53,-7,0.017,0.027*,u,0.022*,0.028*,0.024*
CCOC(=O)CNC(=O)CSc1ncnc2c1cnn2-c1ccc(C)cc1,0,0.086,-0.46,0,x,x,x,x,x,x
O=C1N=C(N2CCCC2)CN1c1ccccc1,x,-0.12,1,-17,x,x,x,x,x,x
O=C(NC(=S)Nc1nc(-c2cccc([N+](=O)[O-])c2)cs1)c1ccccc1Cl,17,4.8*,-0.73,-9,0.0073,0.0079*,0.03,0.012*,0.024*,0.014*
CCc1ccccc1NC(=S)NNC(=O)c1ccccc1Cl,22,3.2*,0.01,7,0.017,0.012*,0.03,0.011*,0.019,0.014*
CN(C)/C=C1\C(=O)N(C)N=C1C(F)(F)F,24,0.99,x,2,x,x,x,x,x,x
Cc1ccc(Nc2nc(-c3ccc(C)cc3)c(CC(=O)O)s2)cc1,4,-3.2*,0.41,4,0.0084,0.0091*,0.029,0.0073,0.018,0.01
CCC(C)(C)n1nnnc1C(c1ccc(O)c(OC)c1)N1CCN(c2nc3ccccc3s2)CC1 (stereo not given),7,-4.3*,x,7,0.008,0.0047,0.023*,0.007,0.016*,0.01
N#Cc1c(SCC(=O)O)nc(N2CCCCC2)c2c1CCCC2,-3,-3.2*,0.023,-9,0.012,0.0062,0.033,0.0064,0.02,0.011
CN1C(=S)SC(C)(C)C1NO (stereo not given),x,-4.7*,0.8,-3,0.0084,0.0045,0.032,0.0075,0.021,0.011
COc1ccc(CCN=C(C)C2=C(O)C(c3ccccc3)OC2=O)cc1OC (stereo not given),2,-0.1,0.3,-7,x,x,x,x,x,x
CCOc1ccc(NC(=O)C(=O)N/N=C/c2cccnc2)cc1,3,-1.5,x,x,x,x,x,x,x,x
CC1CCCC(NC(=O)CCC(=O)c2ccc(F)cc2)C1C (stereo not given),13,-4*,x,x,0.0064,0.0053,0.03,0.007,0.018,0.0096
CCC(=O)NC(=S)Nc1ccc(NC(=S)NC(=O)c2ccccc2)cc1,12,-0.69,1.2,8,x,x,x,x,x,x
Cc1ccc(C)c(NC(=S)N/N=C2/CCCCc3ccccc32)c1,8,9.6*,0.16,2,0.0064,0.036*,0.047*,0.037*,0.038*,0.038*
Cc1nnsc1-c1nnc(SCC(=O)c2ccccc2)n1C1CC1,22,-0.28,x,x,x,x,x,x,x,x
COc1ccc(C(=O)N2CCC(n3c(C)nc4cc(F)ccc43)CC2)cc1,6,-0.63,0.075,-3,x,x,x,x,x,x
CCOC(=O)C1=NN(C(=O)c2ccc(OC)cc2)C(O)(c2ccc(Cl)cc2)C1 (stereo not given),-67,66*,1.1,-17,u,0.093*,0.077*,0.095*,0.087*,0.064*
O=C(O)c1cccc(NC(=S)NC(=O)c2ccc(-c3ccccc3)cc2)c1,3,-6.1*,0.026,-4,u,0.0053,0.022*,0.0057*,0.013*,u
O=C(NN1C(=O)C2C(c3ccccc3)C=CC(c3ccccc3)C2C1=O)c1cccc(Br)c1 (stereo not given),-9,-0.53,0.35,-7,x,x,x,x,x,x
O=C(Nc1nc2c(Br)cc(Br)cc2c(=O)s1)C1CCC1,-28,9.9*,1.4,x,0.024*,0.041*,0.034,0.027*,0.044*,0.015*
CCCNC(=O)Cc1c(C)oc2ccccc12,6,-0.15,0.57,x,x,x,x,x,x,x
COc1ccc(O)c(C(=O)CC(=O)c2ccccc2C)c1,-27,29*,-0.33,8,0.0054,0.025*,u,0.018*,0.031*,0.022*
Cc1nn(-c2ccccc2)c(N)c1Sc1cccc([N+](=O)[O-])c1,x,-7*,x,-3,0.0085,0.0048,0.031,0.0053*,0.028,0.0097
SMILES,Rad51 HR inh,Cl transport mod,ROMK mod,PKD1 inh,KCC2 sec1,KCC2 bumet counter,KCC2 sec2,HEK counter1,KCC2 retest ouab,HEK counter2
Cc1sc2ncnc(SCC#N)c2c1C,4,4.5*,x,-3,0.0061,0.016*,0.032,0.0099*,u,u
COc1ccc(CCNc2oc(Cc3ccccc3)nc2C#N)cc1OC,-10,x,-0.82,-7,x,x,x,x,x,x
COc1ccc(C(=O)NNC(=S)NC(=O)c2cc(-c3ccccc3)nc3ccccc23)cc1,x,6.6*,x,2,0.0072,0.017*,0.032,0.022*,0.026*,0.015*
Cc1ccc(-n2c(C3CC3c3ccc(Cl)cc3)n[nH]c2=S)cc1 (stereo not given),-13,-0.021,-0.012,-3,x,x,x,x,x,x
Cc1ccc(NC(=S)Nc2cccnc2)c(S(=O)(=O)N2CCCCC2)c1,-10,-0.52,0.37,2,x,x,x,x,x,x
Cc1ccc(F)cc1NC(=O)C1CC(=O)N(CCc2ccccc2)C1 (stereo not given),-1,-0.69,-1.6,-3,x,x,x,x,x,x
CC(C)(C)NC(=O)C(=O)NNC(=O)c1ccccc1,x,3.7*,x,-4,0.019*,0.034*,0.035,0.017*,0.029,0.012*
Cn1nc(C(=O)NCc2cccs2)c2ccccc2c1=O,2,0.43,0.0042,-2,x,x,x,x,x,x
CCCOc1ccc(C(=O)NNC(=S)NC(=O)c2cc(-c3ccc(Cl)cc3)nc3ccccc23)cc1,-2,1.2,1.1,3,x,x,x,x,x,x
O=C(NCCc1ccccc1)C1CCC(CNS(=O)(=O)c2cccs2)CC1 (stereo not given),17,-0.32,-0.22,1,x,x,x,x,x,x
COc1ccc(NC(=S)/N=C(\N)Nc2nc(C)c3ccccc3n2)cc1,2,-3.6*,-0.1,x,0.007,0.0049,0.026*,0.0071,0.017*,0.0098
CCCCc1c(C)nc2ccc(C)cc2c1SCCC(=O)O,-6,-3.8*,0.23,13,0.0065,u,0.023*,0.0075,0.015*,0.01
O=c1c2ccccc2nc(-c2ccc([N+](=O)[O-])cc2)n1O,2,9*,0.5,-2,u,0.02*,0.034,0.016*,0.028*,u
O=C(O)CCC(CNS(=O)(=O)c1ccccc1)C(F)(F)F (stereo not given),-2,0.98,-0.00022,-3,x,x,x,x,x,x
O=S(=O)(NC(=S)NC1CCCCC1)c1ccc(Cl)cc1,x,11*,1,5,0.017,0.02*,0.032,0.02*,0.025*,0.022*
